Reference: ChEMBL document CHEMBL4837227, “Discovery and development of 2-aminobenzimidazoles as potent antimalarials” (Eur J Med Chem, 2021)
pIC50, pKd: −log10 of the molar value. Values after ≈ are worked out from the molar mass of the structure shown. One block for each molecule: values may come before it. Active and inactive are the calls of the source. No cut-off for these calls is given here.

Tests used:
[1] = test system: Plasmodium falciparum; experiment: Antimalarial activity against Plasmodium falciparum 3D7 assessed as reduction in parasite growth measured after 72 hrs by Monash assay based fluorescence analysis; format: functional, organism-based; conditions: 3D7, 72 h
In short: (§1)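 Asynchronous P. falciparum cultures were grown continuously in complete RPMI with 25 mM HEPES, 0.5% Albumax II, 0.37 mM hypoxanthine and 2.0 g/l bicarbonate. They were exposed to serially diluted compound for 72 h. Controls were DMSO (0.01%) and a reference positive control. Fluorescence was read after 2 h in the dark at room temperature. IC50 is mean SEM from technical duplicate or triplicate, at least three biological replicates.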

[2] = test system: Plasmodium falciparum 3D7; experiment: (§2) Binding affinity to Plasmodium falciparum 3D7 AMA1 (104 to 438 residues) expressed in Escherichia coli BL21(DE3) by surface plasmon resonance assay
[3] = test system: Plasmodium falciparum; experiment: Antimalarial activity against artemisinin-resistant Plasmodium falciparum Cam3.II^C580Y expressing K13 mutant assessed as reduction in parasite growth measured after 72 hrs by Monash assay based fluorescence analysis; format: functional, organism-based
In short: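 Asynchronous culture, 72 h compound exposure. Compounds prepared at […] (twice the top concentration) in complete RPMI (25 mM HEPES, 0.5% Albumax II, 0.37 mM hypoxanthine, sodium bicarbonate), then serially diluted. Fluorescence read after 2 h room-temperature dark incubation. Negative control 0.01% DMSO. IC50 as mean SEM, n ≥ 3 biological replicates, each in technical duplicate or triplicate.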

[4] = test system: Plasmodium falciparum; experiment: Antimalarial activity against artemisinin-sensitive Plasmodium falciparum Cam3.II^rev expressing wild type K13 assessed as reduction in parasite growth measured after 72 hrs by Monash assay based fluorescence analysis; format: functional, organism-based; in short: as §1
[5] = Selectivity index, ratio of IC50 for cytotoxicity against human HEK293 cells to antiplasmodial activity against Plasmodium falciparum 3D7; format: toxicity, cell-based; conditions: read-out: Ratio IC50
[6] = Kinetic solubility of the compound at pH 2 measured after 30 mins by nephelometry; format: physicochemical; conditions: buffer, read-out: Kinetic_solubility
In short: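 Compound in DMSO was spiked into 0.01 M HCl (pH ~2.0) at a final DMSO of 1%. After 30 min, nephelometry gave a solubility range.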

[7] = Metabolic stability in mouse liver microsomes assessed as half-life at 1 uM measured for 60 mins in presence of NADPH regenerating system by LC-MS analysis; format: ADME, Microsome
In short: (§3)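 Compound was incubated at 37 °C with liver microsomes at 0.4 mg/mL protein. The reaction was started with an NADPH-regenerating system and quenched at time points over 60 min with acetonitrile containing diazepam as internal standard. No-NADPH controls were quenched at 2, 30 and 60 min.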

[8] = Metabolic stability in human liver microsomes assessed as half-life at 1 uM measured for 60 mins in presence of NADPH regenerating system by LC-MS analysis; format: ADME, Microsome; in short: as §3
[9] = Metabolic stability in mouse liver microsomes assessed as intrinsic clearance at 1 uM measured per mg protein for 60 mins in presence of NADPH regenerating system by LC-MS analysis; format: ADME, Microsome; conditions: read-out: CLH; in short: as §3
[10] = Metabolic stability in human liver microsomes assessed as intrinsic clearance at 1 uM measured per mg protein after 60 mins in presence of NADPH regenerating system by LC-MS analysis; format: ADME, Microsome; conditions: read-out: CLH; in short: as §3
[11] = Kinetic solubility of the compound at pH 6.5 measured after 30 mins by nephelometry; conditions: buffer, read-out: Kinetic_solubility
[12] = test system: HEK293; experiment: Cytotoxicity against human HEK293 cells assessed as reduction in cell viability at 50 uM measured after 24 hrs by MTT assay; conditions: hek293, 24 h
[13] = test system: Plasmodium falciparum; experiment: Antimalarial activity against synchronous ring stage of Plasmodium falciparum 3D7 assessed as parasite growth inhibition incubated for 72 hrs by Griffith assay based fluorescence analysis; format: functional, organism-based; conditions: 3D7, 72 h
In short: (§4)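 22-point dose-response, 3 per log, final 40 µM top, 0.4% DMSO. 72 h at 37 °C under 90% N2/5% CO2/5% O2. DAPI stain, confocal imaging. IC50 from 4-parameter fit normalised to in-plate puromycin and DMSO controls.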

[14] = test system: Plasmodium falciparum; experiment: Antimalarial activity against synchronous ring stage of Plasmodium falciparum Dd2 assessed as parasite growth inhibition incubated for 72 hrs by Griffith assay based fluorescence analysis; format: functional, organism-based; conditions: Dd2, 72 h; in short: as §4
[15] = Selectivity index, ratio of IC50 for antimalarial activity against Plasmodium falciparum Dd2 to IC50 of antimalarial activity against Plasmodium falciparum 3D7; format: functional
[16] = test system: Plasmodium falciparum; experiment: Antiplasmodial activity against PfATP4 inhibitor SJ557733-resistant Plasmodium falciparum Dd2 assessed as reduction in parasite growth incubated for 72 hrs by Griffith assay based fluorescence analysis; format: functional, organism-based; conditions: Dd2, 72 h; in short: as §4
[17] = test system: Plasmodium falciparum; experiment: Selectivity index, ratio of IC50 for antimalarial activity against PfATP4 inhibitor SJ557733-resistant Plasmodium falciparum Dd2 to IC50 of antimalarial activity against Plasmodium falciparum Dd2; format: functional
[18] = as §2

Compound: CCCCNc1nc2ccccc2n1-c1ccccc1O
pIC50 [1]: 6.56

Activity [2]: inactive
Compound: Nc1ccc(-n2c(N)nc3ccccc32)cc1
pIC50 [1]: < 6.30

Compound: Nc1nc2ccccc2n1CCO
pIC50 [1]: < 6.30

Compound: Nc1nc2ccccc2n1-c1cc(Cl)ccc1O
pIC50 [1]: 6.79

Compound: Nc1nc2ccccc2n1-c1ccc(Cl)cc1O
pIC50 [1]: 6.79

Compound: Nc1nc2ccccc2n1-c1ccc(F)cc1O
pIC50 [1]: 6.73

Compound: Nc1ccccc1-n1c(O)nc2ccccc21
pIC50 [1]: < 6.30

Compound: Oc1ccccc1-n1cnc2ccccc21
pIC50 [1]: < 6.30

Compound: CC(C)CNc1nc2ccccc2n1-c1ccccc1O
pIC50 [1]: 6.45

Compound: Cc1cccc(O)c1-n1c(N)nc2ccccc21
pIC50 [1]: 6.87

Compound: Cc1cc(C)c(O)c(-n2c(N)nc3ccccc32)c1
pIC50 [1]: 7.64
pIC50 [3]: 6.86
pIC50 [4]: 6.88
selectivity ratio [5]: > 1000
solubility kinetic at 0.5 h [6]: > 100 µg/mL
half-life at 1 µM [7]: 0.0667 h
half-life at 1 µM [8]: 2.88 h
microsomal CLint at 1 µM [9]: 476 µL/min/mg
microsomal CLint at 1 µM [10]: 10 µL/min/mg
solubility kinetic at 0.5 h [11]: 12.5 µg/mL (≈ 49.3 µM)
Activity [12]: Non-Toxic

Compound: COc1cccc(-n2c(N)nc3ccccc32)c1O
pIC50 [1]: 7.26

Compound: Nc1nc2ccccc2n1-c1ccncc1O
pIC50 [1]: < 6.30

Compound: COc1ccc2nc3cc(Cl)ccc3c(Nc3cc(CN4CCCC4)c(O)c(CN4CCCC4)c3)c2n1 [PYRONARIDINE]
pIC50 [13]: 8.13
pIC50 [14]: 8.08
Ratio IC50 [15]: 1.1

Compound: Nc1nc2ccccc2n1-c1cccc(Cl)c1O
pIC50 [1]: < 6.30

Activity [2]: inactive
Compound: Nc1nc2ccccc2n1-c1ccc(O)cc1
pIC50 [1]: < 6.30

Compound: Nc1nc2ccccc2n1-c1cccc2ccoc12
pIC50 [1]: < 6.30

Compound: CCNc1nc2ccccc2n1-c1ccccc1O
pIC50 [1]: < 6.30

Compound: Nc1nc2ccccc2n1-c1c(O)cccc1F
pIC50 [1]: 6.49

Compound: Nc1nc2ccccc2n1-c1cccc(F)c1O
pIC50 [1]: < 6.30

Activity [2]: inactive
Compound: COc1ccccc1-n1c(N)nc2ccccc21
pIC50 [1]: < 6.30

Compound: CCCNc1nc2ccccc2n1-c1ccccc1O
pIC50 [1]: < 6.30

Compound: Nc1nc2ccccc2n1-c1ccccc1O
pIC50 [1]: 7.11
pIC50 [13]: 7.65
pIC50 [14]: 7.01
Ratio IC50 [15]: 4.4
pIC50 [3]: 6.58
pIC50 [4]: 6.46
pIC50 [16]: 7.34
Ratio IC50 [17]: 0.5
selectivity ratio [5]: > 1000
solubility kinetic at 0.5 h [6]: > 100 µg/mL
half-life at 1 µM [7]: 1.3 h
half-life at 1 µM [8]: > 4.25 h
microsomal CLint at 1 µM [9]: 22 µL/min/mg
microsomal CLint at 1 µM [10]: < 7 µL/min/mg
Activity [2]: inactive
solubility kinetic at 0.5 h [11]: > 100 µg/mL
Activity [12]: Non-Toxic

Compound: Oc1ccccc1-n1c(NCc2ccccc2)nc2ccccc21
pIC50 [1]: < 6.30

Activity [2]: inactive
Compound: Nc1nc2ccccc2n1-c1ccccc1F
pIC50 [1]: < 6.30

Compound: COc1ccc(O)c(-n2c(N)nc3ccccc32)c1
pIC50 [1]: < 6.30

Compound: Nc1cc(N)cc(-c2nc3ccccc3[nH]2)c1
pKd [18]: 4.00

Compound: Oc1ccccc1-n1c(NCC2CCCCC2)nc2ccccc21
pIC50 [1]: 6.65

Activity [2]: inactive
Compound: COc1cccc(-n2c(N)nc3ccccc32)c1
pIC50 [1]: < 6.30

Activity [2]: inactive
Compound: COc1ccc(-n2c(N)nc3ccccc32)cc1
pIC50 [1]: < 6.30

Compound: Cc1cc(O)c(-n2c(N)nc3ccccc32)cc1C
pIC50 [1]: 8.19
pIC50 [3]: 7.20
pIC50 [4]: 7.33
selectivity ratio [5]: > 1000
solubility kinetic at 0.5 h [6]: > 100 µg/mL
half-life at 1 µM [7]: 0.383 h
half-life at 1 µM [8]: 2.15 h
microsomal CLint at 1 µM [9]: 76 µL/min/mg
microsomal CLint at 1 µM [10]: 13 µL/min/mg
solubility kinetic at 0.5 h [11]: 12.5 µg/mL (≈ 49.3 µM)
Activity [12]: Non-Toxic

Compound: C[C@H]1[C@@H](O)O[C@@H]2O[C@@]3(C)CC[C@H]4[C@H](C)CC[C@@H]1[C@@]24OO3 [ARTENIMOL]
pIC50 [1]: 8.70
pIC50 [13]: 9.40
pIC50 [14]: 9.22
Ratio IC50 [15]: 1.3

Compound: Nc1nc2ccccc2n1-c1ccc2ccccc2c1O
pIC50 [1]: 7.42
pIC50 [3]: 6.94
pIC50 [4]: 6.98
selectivity ratio [5]: > 1000
Activity [12]: Non-Toxic
